Measurements published in ChEMBL document CHEMBL1130176, “Selective inhibitors of cyclic AMP-specific phosphodiesterase: heterocycle-condensed purines” (J Med Chem, 1997).

Assays:
[1] = molecular target: Phosphodiesterase 4 (Homo sapiens, UniProt P27815+Q08499+Q07343+Q08493); experiment: Inhibitory activity against Phosphodiesterase 4 from cerebral cortex.
[2] = species on record: Cavia porcellus; experiment: Compound was tested in vitro for positive chronotropic action.; type: functional
In short: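 Isolated right atrium from male Hartley guinea pig (300–500 g) in Krebs–Henseleit, 95% O2–5% CO2, 25 °C, 0.5 g tension. Cumulative compound concentrations, at least five spanning the EC20. Beating rate recorded by cardiotachometer triggered by isometric contraction. Value is the concentration raising the unstimulated rate by 20% (EC20). DMSO below 0.5% final.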

[3] = species on record: Cavia porcellus; experiment: Tested in vitro for tracheal relaxation; type: functional; conditions: Trachea
In short: (§1)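 Tracheal ring-chains from male Hartley guinea pigs (300–500 g), 37 °C Krebs–Henseleit pH 7.4, 95% O2–5% CO2, 0.5 g tension, isometric recording. After full relaxation with 1.0 μM isoprenaline and washout, spontaneous tone redeveloped. Cumulative compound concentrations then given, at least five spanning the EC50.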

[4] = molecular target: Phosphodiesterase 3 (Homo sapiens, UniProt Q14432+Q13370); experiment: Inhibitory activity against Phosphodiesterase 3 from heart.; type: protein assay
In short: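 PDE I (Ca2+/calmodulin-stimulated, cerebral cortex) and PDE III (cGMP-inhibited, heart) isolated by the Reeves method. IC50 fitted by nonlinear least squares. Final DMSO below 0.5%.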

[5] = molecular target: Phosphodiesterase 1 (Homo sapiens, UniProt P54750+Q01064+Q14123); experiment: Inhibitory activity against PDE1 from cerebral cortex; type: tissue-based
In short: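 PDE I (Ca2+/calmodulin-stimulated, cerebral cortex) and PDE III (cGMP-inhibited, heart) isolated by the Reeves method. […] IC50 fitted by nonlinear least squares. Final DMSO below 0.5%.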

[6] = system: Suncus murinus; experiment: Emetic effect in shrews at 10 mg/kg peroral dose, 3 of 3 animals affected; type: functional; conditions: route oral
[7] = species on record: Cavia porcellus; experiment: In vitro guinea pig tracheal relaxation; type: functional; conditions: Trachea
In short: as §1

[8] = species on record: Cavia porcellus; experiment: In vitro positive chronotropic effect; type: functional
In short: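 Isolated right atrium from male Hartley guinea pigs (300–500 g) in Krebs–Henseleit, 25 °C, 95% O2–5% CO2, 0.5 g tension. Cumulative compound concentrations; beating rate recorded by cardiotachometer triggered by isometric contraction. EC20 is the concentration raising unstimulated rate by 20%, from over five concentrations. DMSO below 0.5% final.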

[9] = system: Suncus murinus; experiment: Emetic effect in shrews at 100 mg/kg peroral dose, 0 of 3 animals affected; type: functional; conditions: route oral
[10] = system: Suncus murinus; experiment: (§2) Emetic effect in shrews at 30 mg/kg peroral dose, 0 of 3 animals affected; type: functional; conditions: route oral
[11] = system: Suncus murinus; experiment: as §2; type: functional; conditions: route oral; remark: listed apart in the source
[12] = system: Suncus murinus; experiment: Emetic effect in shrews at 30 mg/kg peroral dose, 3 of 3 animals affected; type: functional; conditions: route oral
[13] = species on record: Cavia porcellus; experiment: Negative inotropic response to adenosine in guinea pig left atrium; type: functional; conditions: Cardiac atrium, read-out: pA2 (converted)

Structure (SMILES)	IC50 [1]	EC20 [2]	EC50 [3]	IC50 [4]	IC50 [5]	further results
CCCn1c(=O)n2ccnc2c2[nH]cnc21	3.1 µM	90 µM	1.6 µM	> 100 µM	> 100 µM	
CCCn1cnc2c1c1nccn1c(=O)n2CCC	1.9 µM	84 µM	0.7 µM	> 100 µM	14 µM	
CCCn1c(=O)n2nnnc2c2[nH]cnc21	> 100 µM	> 100 µM	> 100 µM	> 100 µM	> 100 µM	
Nc1cc(-c2ccncc2)c[nH]c1=O [INAMRINONE]		62 µM	7.4 µM		> 300 µM	
CCCN1C(=O)N2CCCCN=C2c2ncn(CCC)c21	13 µM	> 100 µM	2.5 µM	> 100 µM	> 100 µM	
CCCn1cnc2c1n(CCC)c(=O)n1ccnc21	1.4 µM	19 µM	0.5 µM	> 100 µM	40 µM	Emesis [6]: 3
CCCN1C(=O)N2CCCN=C2c2[nH]cnc21	> 100 µM	> 100 µM	22 µM	> 100 µM	> 100 µM	
CCCn1cnc2c1n(CCC)c(=O)n1nnnc21	39 µM	> 100 µM	68 µM	> 100 µM	> 100 µM	
CCCN1C(=O)N2CCCCN=C2c2[nH]cnc21	> 100 µM	> 100 µM	53 µM	> 100 µM	> 100 µM	
CCCCOc1cc(CC2CNC(=O)N2)ccc1OC (stereo unspecified) [RO-201724]				> 300 µM	> 300 µM	EC50 [7]: 0.12 µM; EC20 [8]: > 100 µM
CCCN1C(=O)N2CCN=C2c2[nH]cnc21	> 100 µM	> 100 µM	31 µM	> 100 µM	> 100 µM	
CCCN1C(=O)N2CCN=C2c2ncn(CCC)c21	1.6 µM	> 100 µM	1 µM	> 100 µM	> 100 µM	Emesis [9]: 0; Emesis [10]: 0; Emesis [11]: 0
CCCN1C(=O)N2CCCN=C2c2ncn(CCC)c21	4.7 µM	> 100 µM	2.1 µM	> 100 µM	> 100 µM	
CCCn1cnc2c1c1nnnn1c(=O)n2CCC	18 µM	> 100 µM	51 µM	> 100 µM	> 100 µM	
CCCN1C(=O)N2CCCN=C2c2c1ncn2CCC	49 µM	> 100 µM	8.2 µM	> 100 µM	> 100 µM	
COc1ccc(C2CNC(=O)C2)cc1OC1CCCC1 (stereo unspecified) [ROLIPRAM]						Emesis [6]: 3
CCCCn1c(=O)c2c(ncn2CC(C)=O)n(CCCC)c1=O [DENBUFYLLINE]						Emesis [12]: 3
Cn1c(=O)c2nc[nH]c2n(C)c1=O.O [THEOPHYLLINE]					356 µM	EC20 [8]: 88 µM; Kb [13]: 29.5 µM
CCCN1C(=O)N2CCN=C2c2c1ncn2CCC	5.1 µM	> 100 µM	2.5 µM	> 100 µM	> 100 µM	
